{"source": "ChEMBL document CHEMBL3091313", "about": "“Amino acids derived benzoxazepines: design, synthesis and antitumor activity” (Bioorg Med Chem Lett, 2013)", "key": {"MCF7 [1]": {"test_system": "MCF7", "assay": "Induction of apoptosis in human MCF7 cells assessed as caspase-8 cleavage at 5 uM after 6 hrs by immunoblotting method", "type": "functional, cell-based"}, "MCF7 [2]": {"test_system": "MCF7", "assay": "Induction of apoptosis in human MCF7 cells assessed as phosphatidylserine exposure after 24 hrs using annexin V/PI staining by flow cytometry", "type": "functional, cell-based", "summary_of_the_method": "(§1)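 MCF-7 cells were exposed to vehicle or the indicated compound concentrations for 24 h. Phosphatidylserine exposure was then measured by flow cytometry after staining with FITC-labelled Annexin V and propidium iodide. Apoptotic cell fractions were read from dot plots relative to vehicle.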"}, "MCF7 [3]": {"test_system": "MCF7", "assay": "Antitumor activity against human MCF7 cells xenografted in athymic nude mouse assessed as reduction in tumor volume at 16 mg/kg/day, po for 21 days measured after 21 days relative to control", "type": "functional", "set-up": "scale not given: the % may be the effect or the level left"}, "MDA-MB-231 [4]": {"test_system": "MDA-MB-231", "assay": "Cell cycle arrest in human MDA-MB-231 cells assessed as accumulation at S phase at 5 uM after 24 hrs using propidium iodide staining by flow cytometry (reference value: 28.59 %)", "type": "functional"}, "MCF7 [5]": {"test_system": "MCF7", "assay": "Induction of apoptosis in human MCF7 cells assessed as late apoptotic cells at 3 uM after 24 hrs using annexin V/PI staining by flow cytometry (reference value: 6.46 %)", "type": "functional", "summary_of_the_method": "as §1"}, "MDA-MB-231 [6]": {"test_system": "MDA-MB-231", "assay": "Cell cycle arrest in human MDA-MB-231 cells assessed as accumulation at S phase at 3 uM after 24 hrs using propidium iodide staining by flow cytometry (reference value: 28.59 %)", "type": "functional"}, "MCF7 [7]": {"test_system": "MCF7", "assay": "Induction of apoptosis in human MCF7 cells assessed as late apoptotic cells at 5 uM after 24 hrs using annexin V/PI staining by flow cytometry (reference value: 6.46 %)", "type": "functional", "summary_of_the_method": "as §1"}, "MDA-MB-231 [8]": {"test_system": "MDA-MB-231", "assay": "Cell cycle arrest in human MDA-MB-231 cells assessed as accumulation at G1 phase at 3 uM after 24 hrs using propidium iodide staining by flow cytometry (reference value: 52.67 %)", "type": "functional"}, "MCF7 [9]": {"test_system": "MCF7", "assay": "Induction of apoptosis in human MCF7 cells assessed as reduction in cell viability at 5 uM after 24 hrs by MTT assay in presence of LEHD-FMK", "type": "functional, cell-based"}, "MCF7 [10]": {"test_system": "MCF7", "assay": "Induction of apoptosis in human MCF7 cells assessed as caspase-3 cleavage at 5 uM after 3 hrs by immunoblotting method", "type": "functional, cell-based"}, "MCF7 [11]": {"test_system": "MCF7", "assay": "Antiproliferative activity against human MCF7 cells after 72 hrs by MTT assay", "type": "functional, cell-based", "conditions": "MCF7, 72 h", "summary_of_the_method": "(§2)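 MCF-7 (ER+ve) and MDA-MB-231 (ER-ve) breast cancer cells were exposed to compound or vehicle. Viability was read by MTT and expressed as % cell death versus vehicle, with 4-hydroxytamoxifen as positive control. IC50 came from three independent experiments, each in triplicate.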"}, "MDA-MB-231 [12]": {"test_system": "MDA-MB-231", "assay": "Cell cycle arrest in human MDA-MB-231 cells assessed as accumulation at G1 phase at 1 uM after 24 hrs using propidium iodide staining by flow cytometry (reference value: 52.67 %)", "type": "functional"}, "MDA-MB-231 [13]": {"test_system": "MDA-MB-231", "assay": "Cell cycle arrest in human MDA-MB-231 cells assessed as accumulation at G2 phase at 3 uM after 24 hrs using propidium iodide staining by flow cytometry (reference value: 18.75 %)", "type": "functional"}, "[14]": {"assay": "Cytotoxicity against rat primary calvarial osteoblasts after 24 hrs by MTT assay", "type": "cell-based", "conditions": "calvarial osteoblast", "summary_of_the_method": "(§3)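 Vero, HEK-293 and primary rat calvarial osteoblasts were given vehicle or a range of concentrations for 24 h. Cell death was expressed as % relative to vehicle.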"}, "MCF7 [15]": {"test_system": "MCF7", "assay": "Cell cycle arrest in human MCF7 cells assessed as accumulation at G1 phase at 5 uM after 24 hrs using propidium iodide staining by flow cytometry (reference value: 67.73 %)", "type": "functional"}, "MCF7 [16]": {"test_system": "MCF7", "assay": "Induction of apoptosis in human MCF7 cells assessed as reduction in mitochondrial membrane potential at 1 to 5 uM after 12 hrs by Jc-1 staining-based flow cytometry", "type": "functional, cell-based"}, "MDA-MB-231 [17]": {"test_system": "MDA-MB-231", "assay": "Cell cycle arrest in human MDA-MB-231 cells assessed as accumulation at S phase at 1 uM after 24 hrs using propidium iodide staining by flow cytometry (reference value: 28.59 %)", "type": "functional"}, "MCF7 [18]": {"test_system": "MCF7", "assay": "Cell cycle arrest in human MCF7 cells assessed as increase in p27 mRNA level at 1 to 5 uM after 12 hrs by QRT-PCR method", "type": "functional, cell-based"}, "MDA-MB-231 [19]": {"test_system": "MDA-MB-231", "assay": "Cell cycle arrest in human MDA-MB-231 cells assessed as accumulation at G2 phase at 5 uM after 24 hrs using propidium iodide staining by flow cytometry (reference value: 18.75 %)", "type": "functional"}, "MDA-MB-231 [20]": {"test_system": "MDA-MB-231", "assay": "Antiproliferative activity against human MDA-MB-231 cells after 24 hrs by MTT assay", "type": "functional, cell-based", "conditions": "MDA-MB-231, 24 h", "summary_of_the_method": "as §2"}, "MCF7 [21]": {"test_system": "MCF7", "assay": "Induction of apoptosis in human MCF7 cells assessed as caspase-9 cleavage at 5 uM after 6 hrs by immunoblotting method", "type": "functional, cell-based"}, "MCF7 [22]": {"test_system": "MCF7", "assay": "Induction of apoptosis in human MCF7 cells assessed as increase in Bax/Bcl2 ratio at 5 uM after 6 to 24 hrs by immunoblotting method", "type": "functional, cell-based"}, "MCF7 [23]": {"test_system": "MCF7", "assay": "Cell cycle arrest in human MCF7 cells assessed as apoptosis at 3 uM after 24 hrs using propidium iodide staining by flow cytometry (reference value: 0.06 %)", "type": "functional"}, "Vero": {"test_system": "Vero", "assay": "Cytotoxicity against african green monkey Vero cells after 24 hrs by MTT assay", "type": "cell-based", "conditions": "chlorocebus sabaeus", "summary_of_the_method": "as §3"}, "MCF7 [24]": {"test_system": "MCF7", "assay": "Cell cycle arrest in human MCF7 cells assessed as increase in p21 mRNA level at 1 to 5 uM after 12 hrs by QRT-PCR method", "type": "functional, cell-based"}, "MCF7 [25]": {"test_system": "MCF7", "assay": "Cytotoxicity against human MCF7 cells assessed as reduction in membrane integrity at IC50 by LDH release assay", "type": "functional, cell-based", "summary_of_the_method": "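Membrane integrity was assessed in MCF-7 cells exposed to a range of compound concentrations, by measuring LDH released into the culture medium.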"}, "MCF7 [26]": {"test_system": "MCF7", "assay": "Antiproliferative activity against human MCF7 cells after 24 hrs by MTT assay", "type": "functional, cell-based", "conditions": "MCF7, 24 h", "summary_of_the_method": "as §2"}}, "note": "Calls of active or inactive are those of the source. The calls are words filed in the database; no cut-off is given here."}
{"smiles": "Cc1ccc(S(=O)(=O)N2Cc3ccccc3OC[C@@H]2Cc2ccc(OCCN3CCCCCC3)cc2)cc1.Cl", "values": [{"measurement": "Activity", "setting": "MCF7 [1]", "value": "Active"}, {"measurement": "Activity", "setting": "MCF7 [2]", "value": "Dose-dependent effect"}, {"measurement": "Activity", "setting": "MCF7 [3]", "value": 50, "unit": "%"}, {"measurement": "Activity", "setting": "MDA-MB-231 [4]", "value": 17.71, "unit": "%"}, {"measurement": "Activity", "setting": "MCF7 [5]", "value": 25.59, "unit": "%"}, {"measurement": "Activity", "setting": "MDA-MB-231 [6]", "value": 18.64, "unit": "%"}, {"measurement": "Activity", "setting": "MCF7 [7]", "value": 35.77, "unit": "%"}, {"measurement": "Activity", "setting": "MDA-MB-231 [8]", "value": 73.31, "unit": "%"}, {"measurement": "Activity", "setting": "MCF7 [9]", "value": "inactive"}, {"measurement": "Activity", "setting": "MCF7 [10]", "value": "Active"}, {"measurement": "IC50", "setting": "MCF7 [11]", "value": 1.83, "unit": "µM"}, {"measurement": "Activity", "setting": "MDA-MB-231 [12]", "value": 67.73, "unit": "%"}, {"measurement": "Activity", "setting": "MDA-MB-231 [13]", "value": 8.08, "unit": "%"}, {"measurement": "Activity", "setting": "[14]", "value": "Non-toxic"}, {"measurement": "Activity", "setting": "MCF7 [15]", "value": 86.22, "unit": "%"}, {"measurement": "Activity", "setting": "MCF7 [16]", "value": "Active"}, {"measurement": "Activity", "setting": "MDA-MB-231 [17]", "value": 24.81, "unit": "%"}, {"measurement": "Activity", "setting": "MCF7 [18]", "value": "Active"}, {"measurement": "Activity", "setting": "MDA-MB-231 [19]", "value": 6.48, "unit": "%"}, {"measurement": "IC50", "setting": "MDA-MB-231 [20]", "value": 7.2, "unit": "µM"}, {"measurement": "Activity", "setting": "MCF7 [21]", "value": "Active"}, {"measurement": "Activity", "setting": "MCF7 [22]", "value": "Active"}, {"measurement": "Activity", "setting": "MCF7 [23]", "value": 0.52, "unit": "%"}, {"measurement": "Activity", "setting": "Vero", "value": "Non-toxic"}, {"measurement": "Activity", "setting": "MCF7 [24]", "value": "Active"}, {"measurement": "Activity", "setting": "MCF7 [25]", "value": "inactive"}, {"measurement": "IC50", "setting": "MCF7 [26]", "value": 6.78, "unit": "µM"}]}
